The sample as a whole holds a higher share of hits than the screen did.
B2AR ag – beta2AR agonists driving receptor internalization, primary screen, cell-based, FAP fluorogen, flow cytometry; Am2.2-beta2AR cells; AID 504454, 2011; response, % (no concentration beside the values); 0.43% of 340,000 active;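 active means response above a set limit, near 3 SD of response in nonfluorescent compounds, cut at about 42% in these data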
Dynein cargo inh – inhibitors of GR-EGFP nuclear translocation, primary screen, dynein cargo transport inhibitor project, imaging, high-content, 3617.4 mouse cells | test concentration mostly 20 µM; stimulated with dexamethasone, 1 µM; hits give low values | z-score, hits read low | 0.47% of 220,000 active | AID 1381, 2008;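 active means plate z-score of nuclear minus cytoplasmic receptor signal below a set negative limit, without overly bright fluorescence or cell loss, cut at about -3.5 in these data, passing the limit was not always enough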;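 further: z-score of nuclear minus cytoplasmic ring GR-EGFP intensity difference per well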
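Buffer or medium: tet-free, stripped-serum medium; Also added: dexamethasone, 1.0 µM final; Technique: high-content fluorescence imaging after fixation; Times: 48 h induction, 1 h compound, 30 min dex at 37 °C; Read-out: per-cell GR-EGFP intensity, nucleus versus surrounding cytoplasmic ring, well-averaged.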
UPR XBP1 act – activators of adaptive XBP1 UPR arm, primary screen, cell-based, CHO-XBP1 luciferase reporter, luminescence, uHTS; IRE1-XBP1 UPR activation; percent of tunicamycin response, DMSO as zero; activation, % at 20 µM; 0.33% of 330,000 active; AID 463104, 2010;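 active means versus positive control, 20 µM dose yields 30% or more activation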
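Material: CHO cell line with stable XBP1 luciferase reporter; buffer or medium: F12 medium containing 10% fetal bovine serum; compound: single point, 20 µM final compound, 1% DMSO; incubation: 6 h treatment, 37 °C; measured by: glow luminescence from Steady-Glo reagent; evaluation: activation, % of tunicamycin; control set: tunicamycin high, DMSO low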
p-CIP stab down – p/CIP-EGFP fusion destabilizers, primary screen, fluorescence, F442A cells | Q05BA5 | 16 h | decrease of EGFP signal, % at 10 µM | 0.01% of 290,000 active;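 active means EGFP signal decrease of at least 30% at 10 µM or well 3 SD below plate mean, unless failing retest; inactive means the rest, including hits failing retest or dose response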
CHOP inh – inhibitors of CHOP promoter induction, primary screen, cell-based, unfolded protein response, luciferase reporter. 3.8% of 220,000 active. CHO-K1 CHOP-promoter luciferase, tunicamycin-induced, 15-18 h. inhibition, % at 10 µM;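 active means compounds that reduced the stress-induced luciferase reporter signal by more than about 70% of percent inhibition, limit read from the data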
UPR CHOP act – activators of apoptotic CHOP UPR arm, primary screen, cell-based, CHO-CHOP luciferase reporter, luminescence, uHTS. 0.34% of 330,000 active. activation, % at 10 µM. AID 449763, 2010. UPR activation; percent of tunicamycin response over DMSO baseline;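 active means at 10 µM dose, activation of 40% or more, normalized to positive control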
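Assay system: CHO-CHOP cells, stable luciferase reporter of PERK-eIF2a-CHOP signalling / Buffer or medium: F12 plus 10% serum / Compound dosing: one dose, 10 µM in 0.5% DMSO / Times: 6 h compound treatment, 37 °C / Technique: luciferase luminescence / Read-out: % reporter activation, DMSO baseline versus tunicamycin full activation / Benchmarks: tunicamycin and DMSO controls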
CHOP confirm – retest of CHOP induction inhibitors, confirmation, cell-based | shares compounds with CHOP inh | CHO-CHOP promoter luciferase reporter, tunicamycin-induced, luminescence | inhibition, % at 10 µM | 45% of 2,100 active;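 active means mean of three repeat readings of reporter signal inhibition above a set limit, cut at about 70% in these data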
A number is an active result; n = inactive; x = no result given.

SMILES	B2AR ag	Dynein cargo inh	UPR XBP1 act	p-CIP stab down	CHOP inh	UPR CHOP act	CHOP confirm
C=C(C)C1Cc2c(C)nn(-c3cccc4ccccc34)c2C1 (stereo unspecified)	n	n	n	n	101	n	n
Oc1ccc(-c2nnc(SCC3CCCCC3)o2)cc1	n	n	n	n	107	n	n
COc1ccc(/C=c2\sc3nc(-c4ccccc4OC)nn3c2=O)c(OC)c1	n	n	n	n	102	n	n
O=C1C(Cl)=C(Nc2ccccc2)C(=O)c2ccccc21	n	n	x	n	111.7	x	127.1
Cc1ccc(C2=CC(c3ccc(N(C)C)cc3)n3nnnc3N2)cc1 (stereo unspecified)	n	n	n	n	100	n	n
O=C(OC(C(=O)Nc1cccc(C(F)(F)F)c1)c1ccccc1)C1CCCCC1 (stereo unspecified)	n	n	x	n	107	x	n
CC(C)NC(=O)NNC(=O)c1cc(COc2cc(Cl)cc(Cl)c2)on1	n	n	n	n	n	n	x
C#CCn1c2ccccc2c2nc3ccccc3nc21	n	x	n	n	x	n	x
COc1cc2nc(CSc3nc(-c4ccc(F)cc4)cs3)[nH]c(=O)c2cc1OC	n	n	n	n	105	n	n
CC(=O)Nc1ccc(S(=O)(=O)NCC2CC3CCC2C3)cc1 (stereo unspecified)	n	x	x	x	x	x	x
COc1cccc(OCCSc2nc(C)c(Cc3ccccc3)c(=O)[nH]2)c1	n	n	n	n	99	n	n
Cn1c(=O)c2[nH]c(N=NNc3ccccc3F)nc2n(C)c1=O	n	n	n	n	n	n	x
Cc1ccc(NC(=O)C(=O)NCC2OCCc3ccccc32)cc1 (stereo unspecified)	n	n	n	n	105	n	102
O=C(CSc1nc2ccccc2n1S(=O)(=O)c1cccc([N+](=O)[O-])c1)NCc1cccs1	n	n	n	n	n	n	x
CN(C(=O)c1cncc(Br)c1)c1c(N)n(Cc2ccccc2)c(=O)[nH]c1=O	n	x	n	x	x	n	x
Cc1nnc(Sc2cc(NCCO)c([N+](=O)[O-])c3nonc23)s1	n	n	x	n	98	x	n
COCc1cc(=O)[nH]c(Nc2nc3ccccc3o2)n1	n	n	n	n	n	n	x
CC(C)c1ccc(C2C3CSCC=C3C(C#N)=C(N)C2(C#N)C#N)cc1 (stereo unspecified)	x	n	n	n	106	n	122
O=S(=O)(Nc1c(S(=O)(=O)c2ccccc2)c2nc3ccccc3nc2n1C1CCCCC1)c1ccccc1	n	n	x	n	106	x	n
CCn1c(=O)c(C(=O)CN2CCCc3ccccc32)c(N)n(Cc2ccccc2)c1=O	n	n	n	n	97.5	n	n
CSc1ccccc1OCc1cc(C(=O)N[C@H]2CCCCNC2=O)no1	n	x	n	n	x	n	x
O=C(Nc1nc2c(s1)COc1ccccc1-2)c1cccs1	n	n	n	n	n	n	x
O=C(Nc1ccccc1)Nc1cc(Cl)cc(Cl)c1	n	n	n	n	111.5	n	n
CCN1C(=O)CC(NCc2ccc(S(N)(=O)=O)cc2)C1=O (stereo unspecified)	n	n	n	n	n	n	x
COc1ccc(C(=O)c2coc(-c3ccccc3C(=O)O)c2C(=O)O)cc1	n	n	n	n	n	n	x
N#CC1=C(N)N2C(=C(C#N)C1c1cccc(Br)c1)Nc1ccccc12 (stereo unspecified)	n	n	n	n	101	n	105
CN(C(=O)c1ccc(NC(=O)Cc2ccc(NC(=O)C3CCN(C(=O)C4CCCC4)CC3)cc2)cc1)C1CC1	n	x	n	x	x	n	x
